Measurements from ChEMBL document CHEMBL4364267, “Hydrogen sulfide donating ent-kaurane and spirolactone-type 6,7-seco-ent-kaurane derivatives: Design, synthesis and antiproliferative properties” (Eur J Med Chem, 2019).
The source made the active and inactive calls. The rule behind the calls is not given here.

What was measured:
K562 = assay: Antiproliferative activity against human K562 cells assessed as reduction in cell viability after 72 hrs by MTT assay; format: functional, cell-based; settings: K562, 72 h
Procedure, shortened: (§1)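 MTT assay over 72 h, compounds at 64, 16, 4, 1, 0.25, 0.0625 and 0.015625 μM. MTT solution (5 mg/mL) and DMSO added afterwards, 10 min at room temperature, absorbance read at 490 nm. IC50 calculated as the mean ± SD of three independent experiments.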

SGC-7901 = assay: Antiproliferative activity against human SGC7901 cells assessed as reduction in cell viability after 72 hrs by MTT assay; format: functional, cell-based; settings: SGC-7901, 72 h; procedure, shortened: as §1
A549 = assay: Antiproliferative activity against human A549 cells assessed as reduction in cell viability after 72 hrs by MTT assay; format: functional, cell-based; settings: A549, 72 h; procedure, shortened: as §1
L02 = assay: Cytotoxicity against human L02 cells assessed as reduction in cell viability after 72 hrs by MTT assay; format: cell-based; settings: L02, 72 h; procedure, shortened: as §1
PBMC = assay: Cytotoxicity against human PBMC assessed as reduction in cell viability after 72 hrs by MTT assay; format: cell-based; procedure, shortened: as §1
Bel-7402 [1] = assay: Cell cycle arrest in human Bel7402 cells assessed as accumulation of cells at G1 phase at 0.45 uM after 48 hrs by propidium iodide/RNase staining based flow cytometric analysis (reference value: 30.95%); format: functional
Bel-7402 [2] = assay: Cell cycle arrest in human Bel7402 cells assessed as accumulation of cells at G2 phase at 0.45 uM after 48 hrs by propidium iodide/RNase staining based flow cytometric analysis (reference value: 29.97%); format: functional
Bel-7402 [3] = assay: Cell cycle arrest in human Bel7402 cells assessed as accumulation of cells at S phase at 0.45 uM after 48 hrs by propidium iodide/RNase staining based flow cytometric analysis (reference value: 39.09%); format: functional
Bel-7402 [4] = assay: Cell cycle arrest in human Bel7402 cells assessed as accumulation of cells at G2 phase at 0.90 uM after 48 hrs by propidium iodide/RNase staining based flow cytometric analysis (reference value: 29.97%); format: functional
Bel-7402 [5] = assay: Cell cycle arrest in human Bel7402 cells assessed as accumulation of cells at S phase at 1.80 uM after 48 hrs by propidium iodide/RNase staining based flow cytometric analysis (reference value: 39.09%); format: functional
Bel-7402 [6] = assay: Induction of morphological changes in human Bel7402 cells assessed as nuclear fragmentation at 0.45 to 1.80 uM after 48 hrs by Hoechst 33258 staining-based fluorescent microscopic analysis; format: functional, cell-based
Procedure, shortened: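 Bel-7402 cells cultured 24 h in 6-well plates at 37 °C, then exposed 48 h to 0, 0.45, 0.90 or 1.80 μM. Harvested by mild trypsinization and washed twice with PBS. Stained with Hoechst 33258 (2 mg/mL) for 15 min at room temperature in the dark, washed, and viewed by fluorescence microscopy.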

Bel-7402 [7] = assay: Induction of apoptosis in human Bel7402 cells assessed as early apoptotic cells at 0.45 uM after 48 hrs by Annexin V-FITC/propidium iodide staining based flow cytometry (reference value: 2.09%); format: functional
Procedure, shortened: (§2)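 Bel-7402 cells in 6-well plates treated with 0, 0.45, 0.90 or 1.80 μM, washed twice with PBS and resuspended in annexin V binding buffer. Stained with annexin V-FITC and PI for 15 min at room temperature in the dark, then analysed by flow cytometry. Methods state 24 h exposure; the figure legend states 48 h.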

Bel-7402 [8] = assay: Induction of apoptosis in human Bel7402 cells assessed as viable cells at 0.90 uM after 48 hrs by Annexin V-FITC/propidium iodide staining based flow cytometry (reference value: 97.22%); format: functional; settings: Bel-7402, 48 h, read-out: Activity; procedure, shortened: as §2
Bel-7402 [9] = assay: Induction of apoptosis in human Bel7402 cells assessed as early apoptotic cells at 0.90 uM after 48 hrs by Annexin V-FITC/propidium iodide staining based flow cytometry (reference value: 2.09%); format: functional; procedure, shortened: as §2
Bel-7402 [10] = assay: Induction of apoptosis in human Bel7402 cells assessed as necrotic cells at 0.90 uM after 48 hrs by Annexin V-FITC/propidium iodide staining based flow cytometry (reference value: 0.01%); format: functional; procedure, shortened: as §2
Bel-7402 [11] = assay: Induction of apoptosis in human Bel7402 cells assessed as early apoptotic cells at 1.80 uM after 48 hrs by Annexin V-FITC/propidium iodide staining based flow cytometry (reference value: 2.09%); format: functional; procedure, shortened: as §2
Bel-7402 [12] = assay: Induction of apoptosis in human Bel7402 cells after 48 hrs by Annexin V-FITC/propidium iodide staining based assay; format: functional, cell-based; procedure, shortened: as §2
Bel-7402 [13] = assay: Induction of mitochondrial membrane potential loss in human Bel7402 cells assessed as cell population with intact mitochondrial membrane potential at 0.45 uM after 48 hrs by JC1 staining-based flow cytometry analysis (reference value: 98.67%); format: functional
Procedure, shortened: (§3)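 Bel-7402 cells in 6-well plates exposed for 48 h to 0, 0.45, 0.90 or 1.80 μM, DMSO as vehicle. Washed with PBS and stained with JC-1 at room temperature in the dark. Cells with collapsed membrane potential counted by flow cytometry.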

Bel-7402 [14] = assay: Induction of mitochondrial membrane potential loss in human Bel7402 cells assessed as cell population with mitochondrial membrane potential collapse at 0.45 uM after 48 hrs by JC1 staining-based flow cytometry analysis (reference value: 1.28%); format: functional; procedure, shortened: as §3
Bel-7402 [15] = assay: Induction of mitochondrial membrane potential loss in human Bel7402 cells assessed as cell population with intact mitochondrial membrane potential at 1.80 uM after 48 hrs by JC1 staining-based flow cytometry analysis (reference value: 98.67%); format: functional; procedure, shortened: as §3
Bel-7402 [16] = assay: Induction of mitochondrial membrane potential loss in human Bel7402 cells assessed as cell population with mitochondrial membrane potential collapse at 1.80 uM after 48 hrs by JC1 staining-based flow cytometry analysis (reference value: 1.28%); format: functional; procedure, shortened: as §3
Bel-7402 [17] = assay: Induction of mitochondrial membrane potential depolarization in human Bel7402 cells after 48 hrs by JC1 staining-based flow cytometry analysis; format: functional, cell-based; procedure, shortened: as §3
Bel-7402 [18] = assay: Induction of apoptosis in human Bel7402 cells assessed as increase in Bax expression at 0.90 to 1.80 uM after 48 hrs by Western blot analysis; format: functional, cell-based
Bel-7402 [19] = assay: Induction of apoptosis in human Bel7402 cells assessed as increase in cleaved caspase-3 expression at 0.90 to 1.80 uM after 48 hrs by Western blot analysis; format: functional, cell-based
Bel-7402 [20] = assay: Induction of apoptosis in human Bel7402 cells assessed as reduction in procaspase-3 expression at 0.90 to 1.80 uM after 48 hrs by Western blot analysis; format: functional, cell-based
Bel-7402 [21] = assay: Induction of apoptosis in human Bel7402 cells assessed as reduction in PARP expression at 0.45 to 1.80 uM after 48 hrs by Western blot analysis; format: functional, cell-based
[22] = Selectivity index, ratio of IC50 for human PBMC to IC50 for human Bel7402 cells after 72 hrs by MTT assay; format: toxicity; settings: PBMC versus Bel7402 cells, read-out: Ratio IC50

IC50 (K562): 1.01 µM
IC50 (SGC-7901): 4.36 µM
IC50 (A549): 5.21 µM
Compound: C=C1C(=O)[C@@]23C(=O)OC[C@]4(C(=O)CCC(C)(C)[C@H]4C=O)[C@@H]2CC[C@@H]1[C@H]3OC(=O)CCCC(=O)Oc1ccc(-c2cc(=S)ss2)cc1
IC50 (L02): 20.8 µM
IC50 (PBMC): 19.9 µM
Activity (Bel-7402 [1]): 37.37%
Activity (Bel-7402 [2]): 22.21%
Activity (Bel-7402 [3]): 40.42%
Activity (Bel-7402 [4]): 19.81%
Activity (Bel-7402 [5]): 34.52%
Activity (Bel-7402 [6]): Active
Activity (Bel-7402 [7]): 9.92%
viability at 0.9 µM (Bel-7402 [8]): 72.5%
Activity (Bel-7402 [9]): 15.17%
Activity (Bel-7402 [10]): 0.06%
Activity (Bel-7402 [11]): 18.68%
Activity (Bel-7402 [12]): Dose-dependent effect
Activity (Bel-7402 [13]): 81.5%
Activity (Bel-7402 [14]): 18.48%
Activity (Bel-7402 [15]): 41.23%
Activity (Bel-7402 [16]): 58.59%
Activity (Bel-7402 [17]): Dose-dependent effect
Activity (Bel-7402 [18]): Active
Activity (Bel-7402 [19]): Active
Activity (Bel-7402 [20]): Active
Activity (Bel-7402 [21]): Active
selectivity ratio at 72 h [22]: 24
